Assay results as given in ChEMBL document CHEMBL1148488, “Design, synthesis, and evaluation of a liposaccharide drug delivery agent: application to the gastrointestinal absorption of gentamicin” (J Med Chem, 2004).

Legend:
Assay type in all cases: ADME, organism-based
[1] = Oral bioavailability in rat (dose 60 mg/kg p.o.); details: in vivo
Method in brief: (§1)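 Cannulated male Sprague–Dawley rats (300–350 g), fasted 15 h, given 60 mg/kg by oral gavage under light O2/CO2 anaesthesia in 1 mL 5% DMSO/water at pH 8. Arterial plasma sampled 0–120 min and assayed by fluorescence polarization immunoassay. Cmax is observed; AUC0–120 is trapezoidal. F = AUCpo·dose_iv/(AUCiv·dose_po)×100, using iv 3 mg/kg. Mean ± SEM, 4–5 rats.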

[2] = Area under the curve at a concentration of 3 mg/kg in rats, intravenously; set-up: dose 3 mg/kg, route intravenous; details: rat, in vivo, iv, read-out: AUC 120 (converted)
Method in brief: (§2)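 Male Sprague–Dawley rats (300–350 g) with femoral artery cannula, dosed next day at 3 mg/kg in 0.3 mL heparinized saline via lateral tail vein. Arterial blood drawn at 0, 5, 10, 15, 30, 60, 90, 120 min, and plasma frozen at –70 °C. Gentamicin measured by fluorescence polarization immunoassay (LOD 0.30 μg/mL). Cmax is the observed value; AUC0–120 by linear trapezoidal rule. Mean ± SEM, 4–5 rats.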

[3] = Maximum plasma concentration at a concentration of 60 mg/kg perorally in rats along with control; set-up: dose 60 mg/kg, route oral; details: rat, po; method in brief: as §1
[4] = Area under the curve at a concentration of 60 mg/kg perorally in rats along with control; set-up: dose 60 mg/kg, route oral; details: rat, in vivo, po, read-out: AUC 120 (converted); method in brief: as §1
[5] = Maximum plasma concentration at a concentration of 3 mg/kg in rats, intravenously; set-up: dose 3 mg/kg, route intravenous; details: rat, iv; method in brief: as §2
Rattus norvegicus = assay: Bioavailability in rat (dose 3 mg/kg i.v.); details: in vivo, iv

bioavailability [1] [%] | AUC [2] [ng·h/mL] | Cmax [3] [ng/mL] | AUC [4] [ng·h/mL] | Cmax [5] [ng/mL] | F (Rattus norvegicus) [%] | bioavailability ([1]; read-out: Bioavailabiility) [%] | Bioavailabiility (Rattus norvegicus) [%] | SMILES
1.4 | 4180 | 770 | 1180 | 8190 | 100 | – | – | CNC(C)C1CC[C@H](N)[C@@H](OC2[C@@H](O)[C@@H](O[C@H]3OC[C@H](O)[C@@H](NC)[C@@H]3O)[C@H](N)C[C@@H]2N)O1.O=S(=O)(O)O (stereo partly drawn)
1.4 | 4180 | 770 | 1180 | 8190 | 100 | – | – | CN[C@@H]1[C@H](O)[C@H](O[C@H]2[C@H](N)C[C@H](N)C(O[C@H]3OC(C(C)N)CC[C@@H]3N)[C@H]2O)OC[C@@H]1O.O=S(=O)(O)O (stereo partly drawn)
– | 4180 | 770 | 1180 | 8190 | – | 1.4 | 100 | CN[C@@H]1C(O)[C@H](O[C@@H]2C(O)C(O[C@H]3OC(CN)CCC3N)[C@@H](N)C[C@H]2N)OC[C@@H]1O.O=S(=O)(O)O (stereo partly drawn)
